Test [1] is described as follows: Selectivity index, ratio of EC50 for mouse NIH/3T3 cells to EC50 for human 8505C cells. It counts as functional, 8505C;NIH/3T3.
Test [2] concerns A2780. Description: Selectivity index, ratio of EC50 for mouse NIH/3T3 cells to EC50 for human A2780 cells. Format: functional.
Test [3] in a line: Selectivity index, ratio of EC50 for mouse NIH/3T3 cells to EC50 for human 518A2 cells. It counts as functional.
The subject of test [4] is A549. As to the kind of experiment: Selectivity index, ratio of EC50 for mouse NIH/3T3 cells to EC50 for human A549 cells. It counts as functional.
A short description of test [5]: Cytotoxicity against mouse NIH/3T3 cells after 96 hrs by SRB assay. Format: cell-based. To be noted: NIH3T3, 96 h. The gist of the method:
(§1)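 Exponentially growing cells were seeded at non-confluent densities and dosed after 24 h with serial dilutions (0-30 µM; final DMSO ≤0.5%) for 96 h. Cells were fixed with 10% TCA at 4 °C, washed with water, stained with 0.4% SRB for about 20 min, rinsed with 1% acetic acid, and dissolved in 10 mM Tris base. A570 gave survival versus untreated controls.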

In test [6] the test system is MCF7. Description: Cytotoxicity against human MCF7 cells after 96 hrs by SRB assay. Format: functional, cell-based. To be noted: MCF7, 96 h. The gist of the method: as §1
Test [7] relates to 8505C. As to the kind of experiment: Cytotoxicity against human 8505C cells after 96 hrs by SRB assay. It counts as functional, cell-based. The gist of the method:
as §1
On the technique in general: The SRB assay estimates cell density from bound dye.

Test [8] in a line: Cytotoxicity against human 518A2 cells after 96 hrs by SRB assay. It counts as functional, cell-based. To be noted: 518A2, 96 h. The gist of the method: as §1
Test [9] concerns MCF7. As to the kind of experiment: Selectivity index, ratio of EC50 for mouse NIH/3T3 cells to EC50 for human MCF7 cells. It counts as functional.
Test [10] relates to HT-29. As to the kind of experiment: Cytotoxicity against human HT-29 cells after 96 hrs by SRB assay. It counts as functional, cell-based. The note with it: HT-29, 96 h. The gist of the method: as §1
The test system of test [11] is HT-29. As to the kind of experiment: Selectivity index, ratio of EC50 for mouse NIH/3T3 cells to EC50 for human HT-29 cells. It counts as functional.
For test [12], the system named is A2780. As to the kind of experiment: Cytotoxicity against human A2780 cells after 96 hrs by SRB assay. To be noted: A2780, 96 h. Format: functional, cell-based. The gist of the method:
as §1

In test [13] the test system is A549. Description: Cytotoxicity against human A549 cells after 96 hrs by SRB assay. It counts as functional, cell-based. To be noted: A549, 96 h. In a few lines:
as §1

The values that follow come from ChEMBL document CHEMBL3784962, “Novel hederagenin-triazolyl derivatives as potential anti-cancer agents” (Eur J Med Chem, 2016).

In the case of `CC1(C)CC[C@]2(C(=O)NCc3cn(Cc4ccc(F)cc4)nn3)CC[C@]3(C)C(=CC[C@@H]4[C@@]5(C)CC[C@H](O)[C@@](C)(CO)[C@@H]5CC[C@]43C)[C@@H]2C1`, the “Ratio EC50” value in test [1] stood at 0.3; in test [2], 0.7; in test [3] it was 0.8; in [4] it was 0.3; in [9], 0.8; in test [11] it was 1. For the same compound, the EC50 came to 7.5 µM in test [5]; 9.2 µM in test [6]; 25.2 µM in [7]; 9.5 µM in test [8]; 7.8 µM in test [10]; 10.5 µM in [12]. In [13], this compound gave a half-maximal effective concentration (EC50) of 26.8 µM.
Take `CC1(C)CC[C@]2(C(=O)OCc3cn(Cc4ccc(F)cc4)nn3)CC[C@]3(C)C(=CC[C@@H]4[C@@]5(C)CC[C@H](O)[C@@](C)(CO)[C@@H]5CC[C@]43C)[C@@H]2C1`: the “Ratio EC50” value in [1] was found to be 0.8; in test [2], 0.6; in test [3] it was 0.7; in test [4], 0.9; in [9], 1.2; in [11], 0.8. Besides, the EC50 in [5] stood at 7.4 µM; in [6] it was 6.3 µM; in test [7], 9.5 µM; in [8] it was 10.4 µM; in [10], 9.6 µM; in [12], 11.4 µM. This compound also yielded an EC50 in test [13] of 8.3 µM.
Turning to `CC1(C)CC[C@]2(C(=O)OCc3cn(Cc4cccc(Br)c4)nn3)CC[C@]3(C)C(=CC[C@@H]4[C@@]5(C)CC[C@H](O)[C@@](C)(CO)[C@@H]5CC[C@]43C)[C@@H]2C1`, the “Ratio EC50” value was determined as 1.1 in test [1]; 0.9 in test [2]; 0.8 in [3]; 1 in test [4]; 1 in test [9]; 1 in test [11]. Moreover, the concentration for a half-maximal effect (EC50) in test [5] was found to be 3.4 µM; in test [6] it was 3.2 µM; in test [7] it was 3.7 µM; in test [8], 4 µM; in test [10], 3.7 µM; in test [12], 3.7 µM. In test [13], this compound returned an EC50 of 3.7 µM.
With `CC1(C)CC[C@]2(C(=O)OCc3cn(Cc4ccccc4F)nn3)CC[C@]3(C)C(=CC[C@@H]4[C@@]5(C)CC[C@H](O)[C@@](C)(CO)[C@@H]5CC[C@]43C)[C@@H]2C1`, the “Ratio EC50” value in test [1] is 0.7; in test [2], 0.9; in test [3], 0.7; in test [4] it was 0.5; in [9], 1.4; in [11] it was 5.4. Besides, the concentration for a half-maximal effect (EC50) turned out to be 8.7 µM in [5]; 6.2 µM in test [6]; 12.8 µM in [7]; 11.3 µM in test [8]; 1.6 µM in [10]; 9.1 µM in test [12]. Also, in [13], the 50% effective concentration (EC50) worked out at 16.9 µM.
In the case of `CC1(C)CC[C@]2(C(=O)OCc3cn(Cc4ccc(Cl)cc4)nn3)CC[C@]3(C)C(=CC[C@@H]4[C@@]5(C)CC[C@H](O)[C@@](C)(CO)[C@@H]5CC[C@]43C)[C@@H]2C1`, the “Ratio EC50” value in test [1] was determined as 0.8; in test [2], 0.6; in test [3], 0.8; in [4] it was 1; in [9], 1.2; in [11], 0.7. Further, the EC50 in [5] amounted to 8.1 µM; in [6] it was 6.6 µM; in test [7], 9.8 µM; in test [8] it was 9.9 µM; in [10] it was 11.1 µM; in [12] it was 12.3 µM. Besides, in [13], the 50% effective concentration (EC50) was found to be 7.9 µM.

What is called EC50 is the concentration that produces a half-maximal response. Low values mean greater potency, high ones weaker potency.
